Measured values: ChEMBL document CHEMBL2169740 (J Med Chem, 2012)

Assays:
[1] = AUC (infinity) in CD1 mouse at 50 mg/kg, po administered as single dose; format: ADME, organism-based; set-up: time infinity, dose 50 mg/kg, route oral; settings: plasma
Method in brief: (§1)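 Female CD1 mice given one oral gavage dose (30, 50 or 200 mg/kg), n=3 per test article. Blood drawn from three mice at 15, 30, 60 min and 2, 4, 6, 8, 10, 24 h after dosing. Plasma concentration measured by LCMS over 24 h.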

Liver = experiment: Intrinsic clearance in CD1 mouse liver microsomes after 0.5 to 4 hrs by UPLC-MS analysis; format: ADME, Microsome
Method in brief: (§2)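 Pooled liver microsomes (female CD-1 mouse or mixed-gender human) at 0.5 mg/mL in 0.1 M potassium phosphate pH 7.4 with EDTA, with NADPH-regenerating solutions A+B; 37 °C with shaking; quenched at 0, 0.5, 1, 2, 4 h with cold methanol containing 10 μM warfarin internal standard. UPLC-MS (SIR); k from log peak-area-ratio slope, t1/2 = 0.693/k, CLint normalised to microsomal protein; triplicate.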

[2] = Permeability of the compound at pH 7.4 by PAMPA; format: ADME
Liver microsomes = experiment: Intrinsic clearance in human liver microsomes after 0.5 to 4 hrs by UPLC-MS analysis; format: ADME, Microsome; method in brief: as §2
[3] = AUC in CD1 mouse at 200 mg/kg, po administered as single dose; format: ADME, organism-based; set-up: dose 200 mg/kg, route oral; settings: plasma; method in brief: as §1
[4] = Cmax in CD1 mouse at 200 mg/kg, po administered as single dose; format: ADME, organism-based; set-up: dose 200 mg/kg, route oral; settings: in vivo; method in brief: as §1
[5] = Cmax in CD1 mouse at 50 mg/kg, po administered as single dose; format: ADME, organism-based; set-up: dose 50 mg/kg, route oral; settings: in vivo; method in brief: as §1
[6] = Permeability of the compound at pH 4.0 by PAMPA; format: ADME
Method in brief: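 PAMPA: compound diluted in system buffer at pH 7.4 or 4 as donor; membrane coated with GIT lipid; acceptor buffer; stirred 30 min with 40 μm aqueous boundary layer. UV spectra (250–500 nm) of reference, donor and acceptor; permeability coefficient from spectral AUCs; triplicate.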

[7] = Cmax in CD1 mouse at 30 mg/kg, po administered as single dose; format: ADME, organism-based; set-up: dose 30 mg/kg, route oral; settings: in vivo; method in brief: as §1
[8] = AUC in CD1 mouse at 30 mg/kg, po administered as single dose; format: ADME, organism-based; set-up: dose 30 mg/kg, route oral; settings: plasma; method in brief: as §1

Row | SMILES | AUC(0-inf) [1] [µM·h] | Intrinsic clearance (CLint) (Liver) [µL/min/mg] | permeability [2] [×10⁻⁶ cm/s] | Intrinsic clearance (CLint) (Liver microsomes) [µL/min/mg] | AUC(0-inf) [3] [µM·h] | Cmax [4] [nM] | Cmax [5] [nM] | permeability [6] [×10⁻⁶ cm/s] | Cmax [7] [nM] | AUC(0-inf) [8] [µM·h]
1 | COc1cc2[nH]c(-c3cccc(Oc4ccccc4)c3)c(C(=O)OCCCN3CCOCC3)c(=O)c2cc1F | – | 24 | 880 | 11 | – | – | – | 30 | – | –
2 | CCOC(=O)c1c(-c2cccc(OCC)c2)[nH]c2cc(OC)ccc2c1=O | – | 12 | 260 | 5.7 | 10 | 2400 | – | – | 1900 | 5.1
3 | COc1cc2[nH]c(-c3cccc(Oc4ccccc4)c3)c(C(=O)OCCO)c(=O)c2cc1F | – | 11 | 620 | 4.8 | – | – | – | – | – | –
4 | CCOC(=O)c1c(-c2cccc(Oc3ccccc3)c2)[nH]c2cc(OC)ccc2c1=O | – | 35 | 750 | – | 1 | 400 | – | – | 60 | 0.15
5 | CCOC(=O)c1c(-c2cccc(-c3ccccc3)c2)[nH]c2cc(OC)ccc2c1=O | – | 5.7 | 2900 | 5 | 4.3 | 430 | – | – | 230 | 1.7
6 | CCCOc1cccc(-c2[nH]c3cc(OC)ccc3c(=O)c2C(=O)OCC)c1 | – | 39 | 340 | 12 | 7.7 | 1800 | – | – | 300 | 1.6
7 | CCOC(=O)c1c(-c2ccc3c(c2)OCO3)[nH]c2cc(OC)ccc2c1=O | – | 12 | – | 12 | 65 | 5000 | – | – | 1500 | 6.1

Results, then the compound that gave them:

Row | AUC(0-inf) [1] [µM·h] | Intrinsic clearance (CLint) (Liver) [µL/min/mg] | permeability [2] [×10⁻⁶ cm/s] | Intrinsic clearance (CLint) (Liver microsomes) [µL/min/mg] | AUC(0-inf) [3] [µM·h] | Cmax [4] [nM] | Cmax [5] [nM] | permeability [6] [×10⁻⁶ cm/s] | Cmax [7] [nM] | AUC(0-inf) [8] [µM·h] | SMILES
8 | 9.3 | 6.7 | 230 | 56 | 19 | 1600 | 710 | – | – | – | CCOC(=O)c1c(-c2cc(F)cc(OC)c2)[nH]c2cc(OC)c(F)cc2c1=O
9 | – | 16 | 560 | – | – | – | – | – | – | – | CCOC(=O)c1c(-c2cccc(Oc3ccccc3)c2)[nH]c2cc(OC)c(F)cc2c1=O
10 | 71 | 2.7 | 670 | 1.2 | 160 | 39000 | 31000 | – | – | – | CCOC(=O)c1c(-c2cccc(Br)c2)[nH]c2cc(OC)c(F)cc2c1=O
11 | 130 | 4 | 410 | 0.5 | 280 | 66000 | 38000 | – | – | – | CCOC(=O)c1c(-c2cccc(Cl)c2)[nH]c2cc(OC)c(F)cc2c1=O
12 | – | 16 | – | 3.4 | – | – | – | – | – | – | CCOC(=O)c1c(-c2cccc(Cl)c2)[nH]c2cc(OC)ccc2c1=O
13 | – | 7.9 | – | 5.7 | 7.8 | 5800 | – | – | 8000 | 8 | CCOC(=O)c1c(-c2cccc(OC)c2)[nH]c2cc(OC)ccc2c1=O
